Measurements reported in ChEMBL document CHEMBL1765047, “Synthesis and in vivo evaluation of (S)-6-(4-fluorophenoxy)-3-((1-[11C]methylpiperidin-3-yl)methyl)-2-o-tolylquinazolin-4(3H)-one, a potential PET tracer for growth hormone secretagogue receptor (GHSR)” (Bioorg Med Chem, 2011).

What was measured:
Brain [1] = experiment: Drug uptake in CD1 mouse brain at 0.1 mCi, iv after 10 mins by gamma scintillation counting; type: ADME, organism-based; settings: in vivo
Summary of the method: (§1)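 Baseline regional brain study in male CD1 mice (23-28 g) injected via tail vein with 0.1 mCi tracer in 0.2 mL saline (~4000 mCi/μmol). Killed at 10, 30, 60 or 90 min; brain regions dissected on ice, weighed and gamma-counted with injectate standards. Reported as %ID/g tissue, mean ± SD, n=3.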

Cerebellum [2] = experiment: Drug uptake in CD1 mouse cerebellum at 0.1 mCi, iv after 30 mins by gamma scintillation counting; type: ADME, organism-based; settings: in vivo, 0.5 h; summary of the method: as §1
Hypothalamus [3] = experiment: Drug uptake in CD1 mouse hypothalamus at 0.1 mCi, iv after 30 mins by gamma scintillation counting; type: ADME, organism-based; settings: in vivo, 0.5 h; summary of the method: as §1
Hippocampus [4] = experiment: Drug uptake in CD1 mouse hippocampus at 0.1 mCi, iv after 30 mins by gamma scintillation counting; type: ADME, organism-based; settings: in vivo, 0.5 h; summary of the method: as §1
Cortex [5] = experiment: Drug uptake in CD1 mouse cortex at 0.1 mCi, iv after 30 mins by gamma scintillation counting; type: ADME, organism-based; settings: in vivo, 0.5 h; summary of the method: as §1
Brain [6] = experiment: Drug uptake in CD1 mouse brain at 0.1 mCi, iv after 30 mins by gamma scintillation counting; type: ADME, organism-based; settings: in vivo, 0.5 h; summary of the method: as §1
Cerebellum [7] = experiment: Drug uptake in CD1 mouse cerebellum at 0.1 mCi, iv after 60 mins by gamma scintillation counting; type: ADME, organism-based; settings: in vivo, 1 h; summary of the method: as §1
Hypothalamus [8] = experiment: Drug uptake in CD1 mouse hypothalamus at 0.1 mCi, iv after 60 mins by gamma scintillation counting; type: ADME, organism-based; settings: in vivo, 1 h; summary of the method: as §1
Hippocampus [9] = experiment: Drug uptake in CD1 mouse hippocampus at 0.1 mCi, iv after 60 mins by gamma scintillation counting; type: ADME, organism-based; settings: in vivo, 1 h; summary of the method: as §1
Cortex [10] = experiment: Drug uptake in CD1 mouse cortex at 0.1 mCi, iv after 60 mins by gamma scintillation counting; type: ADME, organism-based; settings: in vivo, 1 h; summary of the method: as §1
Brain [11] = experiment: Drug uptake in CD1 mouse brain at 0.1 mCi, iv after 60 mins by gamma scintillation counting; type: ADME, organism-based; settings: in vivo, 1 h; summary of the method: as §1
Cerebellum [12] = experiment: Drug uptake in CD1 mouse cerebellum at 0.1 mCi, iv after 90 mins by gamma scintillation counting; type: ADME, organism-based; settings: in vivo, 1.5 h; summary of the method: as §1
Hypothalamus [13] = experiment: Drug uptake in CD1 mouse hypothalamus at 0.1 mCi, iv after 90 mins by gamma scintillation counting; type: ADME, organism-based; settings: in vivo, 1.5 h; summary of the method: as §1
Hippocampus [14] = experiment: Drug uptake in CD1 mouse hippocampus at 0.1 mCi, iv after 90 mins by gamma scintillation counting; type: ADME, organism-based; settings: in vivo, 1.5 h; summary of the method: as §1
Cortex [15] = experiment: Drug uptake in CD1 mouse cortex at 0.1 mCi, iv after 90 mins by gamma scintillation counting; type: ADME, organism-based; settings: in vivo, 1.5 h; summary of the method: as §1
Brain [16] = experiment: Drug uptake in CD1 mouse brain at 0.1 mCi, iv after 90 mins by gamma scintillation counting; type: ADME, organism-based; settings: in vivo, 1.5 h; summary of the method: as §1
[17] = Lipophilicity, log D of the compound; type: physicochemical; settings: octanol/water
Summary of the method: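 Computed in silico rather than measured experimentally, for pH 7.4 (log D7.4), using a log P/log D prediction program.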

Blood [18] = experiment: Drug uptake in CD1 mouse blood at 0.1 mCi, iv after 10 mins by gamma scintillation counting; type: ADME, organism-based; settings: in vivo
Summary of the method: (§2)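 Baseline whole-body distribution in male CD1 mice (23-28 g). Tracer 0.1 mCi in 0.2 mL saline (~4000 mCi/μmol) into lateral tail vein. Cervical dislocation at 10, 30 or 90 min; organs dissected on ice, weighed, gamma-counted alongside injectate aliquots as standards. Reported as %ID/g tissue, mean ± SD, n=5.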

Heart = experiment: Drug uptake in CD1 mouse heart at 0.1 mCi, iv after 10 mins by gamma scintillation counting; type: ADME, organism-based; settings: in vivo; summary of the method: as §2
Lung = experiment: Drug uptake in CD1 mouse lung at 0.1 mCi, iv after 10 mins by gamma scintillation counting; type: ADME, organism-based; settings: in vivo; summary of the method: as §2
[19] = Drug uptake in CD1 mouse adrenal at 0.1 mCi, iv after 10 mins by gamma scintillation counting; type: ADME, organism-based, Adrenal gland; settings: in vivo; summary of the method: as §2
[20] = Drug uptake in CD1 mouse testis at 0.1 mCi, iv after 10 mins by gamma scintillation counting; type: ADME, organism-based; settings: in vivo; summary of the method: as §2
Muscle tissue = experiment: Drug uptake in CD1 mouse muscle at 0.1 mCi, iv after 10 mins by gamma scintillation counting; type: ADME, organism-based; settings: in vivo; summary of the method: as §2
Liver = experiment: Drug uptake in CD1 mouse liver at 0.1 mCi, iv after 10 mins by gamma scintillation counting; type: ADME, organism-based; settings: in vivo; summary of the method: as §2
Blood [21] = experiment: Drug uptake in CD1 mouse blood at 0.1 mCi, iv after 30 mins by gamma scintillation counting; type: ADME, organism-based; settings: in vivo, 0.5 h; summary of the method: as §2

Cc1ccccc1-c1nc2ccc(Oc3ccc(F)cc3)cc2c(=O)n1C[C@H]1CCCN([11CH3])C1
Drug uptake (Brain [1]): 0.54 % ID/g
Drug uptake (Cerebellum [2]): 0.56 % ID/g
Drug uptake (Hypothalamus [3]): 0.58 % ID/g
Drug uptake (Hippocampus [4]): 0.59 % ID/g
Drug uptake (Cortex [5]): 0.6 % ID/g
Drug uptake (Brain [6]): 0.57 % ID/g
Drug uptake (Cerebellum [7]): 0.59 % ID/g
Drug uptake (Hypothalamus [8]): 0.74 % ID/g
Drug uptake (Hippocampus [9]): 0.71 % ID/g
Drug uptake (Cortex [10]): 0.65 % ID/g
Drug uptake (Brain [11]): 0.62 % ID/g
Drug uptake (Cerebellum [12]): 0.59 % ID/g
Drug uptake (Hypothalamus [13]): 0.86 % ID/g
Drug uptake (Hippocampus [14]): 0.65 % ID/g
Drug uptake (Cortex [15]): 0.66 % ID/g
Drug uptake (Brain [16]): 0.54 % ID/g
logD [17]: 4.1
Drug uptake (Blood [18]): 2.14 % ID/g
Drug uptake (Heart): 5.11 % ID/g
Drug uptake (Lung): 26.44 % ID/g
Drug uptake [19]: 15.57 % ID/g
Drug uptake [20]: 1.07 % ID/g
Drug uptake (Muscle tissue): 3.79 % ID/g
Drug uptake (Liver): 18.63 % ID/g
Drug uptake (Blood [21]): 1.87 % ID/g
